Experimental data reported in PMC5974556 (ChemistryOpen, 2018).
Values after ≈ are worked out from the molar mass of the structure shown. Where a name gives a salt, the structure may show the parent alone. Marks after values point to notes of the source that are not given here.

How the values were obtained:
[1] = tested on: HepG2 cells; assay: Mitochondria activity; format: cell-based; details: Homo sapiens, HepG2, 72 h, read-out: HepG2 IC50 MTT
In short: (§1)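 Cells kept in DMEM+glutamax with 1% NEAA, 1% P/S and 10% FBS at 37 °C, 10% CO2. Seeded 2×10^4 per well for 24 h, then exposed 72 h to test compound at various concentrations in serum-free medium, in triplicate. MTT (5 mg/mL in PBS) added for 2 h, formazan dissolved in DMSO, read at 570 nm. IC50 from % survival; doxorubicin control; MTT and SRB data pooled, mean ± SD, n≥6.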

[2] = tested on: Caco‐2 cells; assay: Protein content; format: cell-based; details: Homo sapiens, Caco-2, 72 h, read-out: Caco‐2 IC50 SRB
In short: (§2)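 Seeded 2×10^4 cells per well for 24 h, then treated with or without test compound for three days, in triplicate. Fixed with 50% TCA for 1 h at 4 °C, washed and dried. Stained 30 min at 4 °C with 0.4% sulforhodamine B in 1% acetic acid, rinsed with 1% acetic acid. Dye redissolved in Tris buffer, absorbance read at 490 nm. Doxorubicin control; MTT and SRB data pooled, mean ± SD, n≥6.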

[3] = Ferric reducing antioxidant power; details: chemical antioxidant capacity, n=3
In short: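 FRAP reagent made from acetate buffer, TPTZ in ethanol and FeCl3·6H2O in dilute HCl, mixed 10:1:1, with TPTZ and iron solutions fresh daily. Sample mixed with reagent 1:9, absorbance read at 593 nm after 4 min. Values expressed as Trolox equivalents by linear regression on a Trolox standard curve; α-tocopherol positive control.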

[4] = tested on: EA.hy926 cells; assay: Intracellular ROS; format: cell-based; details: Homo sapiens; for activity at 1 µM: EA.hy 926, read-out: Intracellular ROS, percentage compared to the untreated control cells (ROS/SRB), EA.hy926, 1 μM; for activity at 10 µM: EA.hy 926, read-out: Intracellular ROS, percentage compared to the untreated control cells (ROS/SRB), EA.hy926, 10 μM
In short: (§3)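 Cells grown in DMEM+glutamax with 1% NEAA, 1% P/S and 10% FBS at 37 °C, 10% CO2. Seeded at 2×10^4 cells/well for 24 h, then confluent cells were exposed to test compound at 1 or 10 µM in serum-free medium, with NAC as control. Cells were washed, loaded with DCFH-DA for 30 min, then kept 1 h in phenol red-free DMEM. Fluorescence read at ex 485/em 535 nm, normalised to same-well SRB protein (490 nm) and given as % of untreated cells. Mean ± SD, n≥3; two-tailed t-test with unequal variances.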

[5] = tested on: Caco‐2 cells; assay: Mitochondria activity; format: cell-based; details: Homo sapiens, Caco-2, 72 h, read-out: Caco‐2 IC50 MTT
In short: as §1

[6] = tested on: HepG2 cells; assay: Intracellular ROS; format: cell-based; details: Homo sapiens; for activity at 1 µM: HepG2, read-out: Intracellular ROS, percentage compared to the untreated control cells (ROS/SRB), HepG2, 1 μM; for activity at 10 µM: HepG2, read-out: Intracellular ROS, percentage compared to the untreated control cells (ROS/SRB), HepG2, 10 μM
In short: as §3

[7] = tested on: EA.hy926 cells; assay: Mitochondria activity; format: cell-based; details: Homo sapiens, EA.hy 926, 72 h, read-out: EA.hy926 IC50 MTT
In short: as §1

[8] = tested on: HT‐29 cells; assay: Intracellular ROS; format: cell-based; details: Homo sapiens; for activity at 1 µM: HT-29, read-out: Intracellular ROS, percentage compared to the untreated control cells (ROS/SRB), HT‐29, 1 μM; for activity at 10 µM: HT-29, read-out: Intracellular ROS, percentage compared to the untreated control cells (ROS/SRB), HT‐29, 10 μM
In short: as §3

[9] = tested on: HT‐29 cells; assay: Mitochondria activity; format: cell-based; details: Homo sapiens, HT-29, 72 h, read-out: HT‐29 IC50 MTT
In short: as §1

[10] = tested on: HT‐29 cells; assay: Protein content; format: cell-based; details: Homo sapiens, HT-29, 72 h, read-out: HT‐29 IC50 SRB
In short: as §2

[11] = tested on: Caco‐2 cells; assay: Intracellular ROS; format: cell-based, human; details: protein content normalization, mean±SD, n≥3
In short: as §3

[12] = tested on: EA.hy926 cells; assay: Protein content; format: cell-based; details: Homo sapiens, EA.hy 926, 72 h, read-out: EA.hy926 IC50 SRB
In short: as §2

[13] = tested on: HepG2 cells; assay: Protein content; format: cell-based; details: Homo sapiens, HepG2, 72 h, read-out: HepG2 IC50 SRB
In short: as §2

[14] = Water solubility, shake flask method in 0.1 M phosphate buffer pH 6.8; format: physicochemical; details: 37 °C, pH 6.8, aqueous buffer, thermodynamic from solid
In short: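 Excess solid added to 1 mL sodium phosphate buffer, pH 6.8. Two conditions: 90 min sonication at 37 °C, or 30 min sonication at 37 °C, 23 h shaking at 300 rpm, then 30 min sonication. Centrifuged 14000 rpm for 5 min, filtered (0.2 µm) at 37 °C and diluted in DMSO. Quantified by LC at maximum absorbance against standard curves; independent triplicates.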

Row | Structure (SMILES) | IC50 [1] | IC50 [2] | IC50 [5] | Intracellular ROS, percentage compared to the untreated control cells (ROS/SRB), Caco‐2, 1 μM [11] | Intracellular ROS, percentage compared to the untreated control cells (ROS/SRB), Caco‐2, 10 μM [11] | IC50 [13] | solubility at 90 min [14] | solubility at 24 h [14] | FRAP [3] | activity at 1 µM [4] | activity at 10 µM [4] | activity at 1 µM [6] | activity at 10 µM [6] | IC50 [7] | activity at 1 µM [8] | activity at 10 µM [8] | IC50 [9] | IC50 [10] | IC50 [12]
1 | O=C(/C=C(/C=C/c1cccnc1)NCCO)/C=C/c1cccnc1 [5 e, (1E,4Z,6E)‐5‐(2‐Hydroxyethylamino)‐1,7‐di(pyridin‐3‐yl)hepta‐1,4,6‐trien‐3‐one] | > 75 µM | > 75 µM | > 75 µM | 111.4±8.9% | 118.6±2.8^[c] % | > 75 µM | 4350 ± 260 µM (≈ 1400 µg/mL) | 4850 ± 140 µM (≈ 1560 µg/mL) | 0.04 Trolox equiv per μM | 102 ± 1.6% | 115 ± 7.6% | 88.6 ± 15.2% | 92.1 ± 5.1% | > 75 µM | 93.9 ± 5.5% | 110 ± 3.7% | > 75 µM | > 75 µM | > 75 µM
2 | COCCCN1C(/C=C/c2cccnc2)=CC(=O)CC1c1cccnc1 (centres unmarked) [6 d, (E)‐1‐(3‐Methoxypropyl)‐2‐(pyridin‐3‐yl)‐6‐[2‐(pyridin‐3‐yl)vinyl]‐2,3‐dihydropyridin‐4(1H)‐one] | > 75 µM | > 75 µM | > 75 µM | 90.8±6.3% | 89.9±3.4% | > 75 µM | 1280 ± 61.2 µM (≈ 448 µg/mL) | 2980 ± 166 µM (≈ 1040 µg/mL) | 0.00 Trolox equiv per μM | 95.2 ± 5% | 98.3 ± 5.3% | 85.6 ± 8.9% | 95.7 ± 10% | > 75 µM | 83.4 ± 5.6% | 88.4 ± 4.1% | > 75 µM | > 75 µM | > 75 µM
3 | CC(=O)N[C@@H](CS)C(=O)O [N‐acetyl‐L‐cysteine, reference compound] | – | > 75 µM | > 75 µM | 55.7±5.8^[c] % | 47.8±2.6^[c] % | – | – | – | – | 79.6 ± 11.1% | 79.6 ± 7.4% | 73.1 ± 2.7% | 70.5 ± 3.1% | – | 90.1 ± 12% | 87.7 ± 3.7% | – | – | –
4 | O=C(/C=C(/C=C/c1cccnc1)NC1CCCCC1)/C=C/c1cccnc1 [5 b, (1E,4Z,6E)‐5‐Cyclohexylamino‐1,7‐di(pyridin‐3‐yl)hepta‐1,4,6‐trien‐3‐one] | > 75 µM | 60.8 ± 6 µM | 65.6 ± 2.1 µM | 101.3±0.9% | 117.7±5.6^[b] % | > 75 µM | 11.3 ± 0.6 µM (≈ 4.06 µg/mL) | 12.2 ± 0.6 µM (≈ 4.39 µg/mL) | 0.00 Trolox equiv per μM | 89.1 ± 4.2% | 114 ± 9.5% | 92.3 ± 7.8% | 98.8 ± 4.6% | 40.2 ± 1.4 µM | 93.7 ± 13.2% | 90.6 ± 2.8% | 36.4 ± 7.9 µM | 19.4 ± 0.9 µM | 53 ± 1.9 µM
5 | Cc1c(C)c2c(c(C)c1O)CC[C@@](C)(CCC[C@H](C)CCC[C@H](C)CCCC(C)C)O2 [α‐tocopherol, reference compound] | – | – | – | – | – | – | – | – | 0.76 Trolox equiv per μM | – | – | – | – | – | – | – | – | – | –

Continued by falling IC50 [2], values first:

Row | IC50 [1] | IC50 [2] | IC50 [5] | Intracellular ROS, percentage compared to the untreated control cells (ROS/SRB), Caco‐2, 1 μM [11] | Intracellular ROS, percentage compared to the untreated control cells (ROS/SRB), Caco‐2, 10 μM [11] | IC50 [13] | solubility at 90 min [14] | solubility at 24 h [14] | Structure (SMILES) | FRAP [3] | activity at 1 µM [4] | activity at 10 µM [4] | activity at 1 µM [6] | activity at 10 µM [6] | IC50 [7] | activity at 1 µM [8] | activity at 10 µM [8] | IC50 [9] | IC50 [10] | IC50 [12]
6 | 56.7 ± 3.7 µM | 49.1 ± 0.6 µM | 53.8 ± 0.6 µM | 102.4±8.8% | 243.2±17.5^[b] % | 66.4 ± 1.3 µM | 895 ± 18 µM (≈ 300 µg/mL) | 2280 ± 174 µM (≈ 766 µg/mL) | COCCNC(=C\C(=O)/C=C/c1cccnc1)/C=C/c1cccnc1 [5 c, (1E,4Z,6E)‐5‐(2‐Methoxyethylamino)‐1,7‐di(pyridin‐3‐yl)hepta‐1,4,6‐trien‐3‐one] | 0.00 Trolox equiv per μM | 83.7 ± 6.7% | 89.5 ± 2.7% | 94.8 ± 4% | 88.4 ± 5.3% | 60 ± 10.5 µM | 100 ± 5.8% | 88.1 ± 3.6% | 55.3 ± 12.5 µM | 46 ± 15.8 µM | 63 ± 8.3 µM
7 | > 75 µM | 36 ± 0.1 µM | 28.5 ± 3.5 µM | 101.5±9.2% | 110.6±5.3^[b] % | > 75 µM | 897.4 ± 1.1 µM (≈ 314 µg/mL) | 2310 ± 90 µM (≈ 808 µg/mL) | COCCCNC(=C\C(=O)/C=C/c1cccnc1)/C=C/c1cccnc1 [5 d, (1E,4Z,6E)‐5‐(3‐Methoxypropylamino)‐1,7‐di(pyridin‐3‐yl)hepta‐1,4,6‐trien‐3‐one] | 0.01 Trolox equiv per μM | 102 ± 5.8% | 98.3 ± 2% | 92.3 ± 4.6% | 89.4 ± 3.1% | 70.6 ± 2.5 µM | 102 ± 19.4% | 95.1 ± 14% | 59.6 ± 7.7 µM | 51.5 ± 6.1 µM | 72.7 ± 3.7 µM
8 | 20.3 ± 4.1 µM | 33.1 ± 4.5 µM | 28 ± 6.4 µM | 96.7±5.8% | 95.8±2.5% | 21.3 ± 4 µM | 2.9 ± 0.3 µM (≈ 1.07 µg/mL) | 2.6 µM (≈ 0.958 µg/mL) | COc1cc(/C=C/C(=O)CC(=O)/C=C/c2ccc(O)c(OC)c2)ccc1O [curcumin, reference compound] | 1.11 Trolox equiv per μM | 99.9 ± 6.4% | 104 ± 7.6% | 95.9 ± 13.8% | 84.2 ± 8.1% | 20 ± 5.9 µM | 92.8 ± 5.8% | 90.2 ± 6.1% | 23.4 ± 5.1 µM | 20.3 ± 1.1 µM | 34.7 ± 10.5 µM
9 | 26.2 ± 0.3 µM | 31.6 ± 9 µM | 45.3 ± 10.5 µM | 109.8±7.4% | 114.7±3.1^[b] % | 20.8 ± 1.5 µM | 168 ± 6 µM (≈ 56.2 µg/mL) | 303 ± 16 µM (≈ 101 µg/mL) | CC(C)CNC(=C\C(=O)/C=C/c1cccnc1)/C=C/c1cccnc1 [5 a, (1E,4Z,6E)‐5‐Isobutylamino‐1,7‐di(pyridin‐3‐yl)hepta‐1,4,6‐trien‐3‐one] | 0.03 Trolox equiv per μM | 88.7 ± 9.3% | 93.4 ± 14.6% | 90.7 ± 13.7% | 94 ± 4.6% | 33 ± 9.5 µM | 103 ± 11.1% | 84.1 ± 2.5% | 37.6 ± 1.8 µM | 30.9 ± 10.9 µM | 35.9 ± 7.2 µM
10 | 5.5 ± 1.4 µM | 12.1 ± 0.8 µM | 11.1 ± 1 µM | – | – | 2.5 ± 1.2 µM | – | – | COc1cccc2c1C(=O)c1c(O)c3c(c(O)c1C2=O)C[C@@](O)(C(=O)CO)C[C@@H]3O[C@H]1C[C@H](N)[C@H](O)[C@H](C)O1 [Dox, doxorubicin hydrochloride, reference compound] | – | – | – | – | – | 1.4 ± 0.5 µM | – | – | 4 ± 0.9 µM | 3.5 ± 0.4 µM | 1.4 ± 0.3 µM
